{
  "source": "ChEMBL document CHEMBL1240422",
  "about": "“Design, synthesis and biological evaluation of 3,5-diaryl-isoxazoline/isoxazole-pyrrolobenzodiazepine conjugates as potential anticancer agents” (2010)",
  "key": {"[1]": {"tested_on": "RPMI-8226", "test": "Anticancer activity against human RPMI8226 cells after 48 hrs by SRB assay", "type": "functional", "details": "RPMI-8226, 48 h"}, "[2]": {"tested_on": "SR", "test": "Anticancer activity against human SR cells after 48 hrs by SRB assay", "type": "functional"}, "[3]": {"tested_on": "EKVX", "test": "Anticancer activity against human EKVX cells after 48 hrs by SRB assay", "type": "functional"}, "[4]": {"tested_on": "HOP-62", "test": "Anticancer activity against human HOP62 cells after 48 hrs by SRB assay", "type": "functional", "details": "HOP-62, 48 h", "outline": "(§1)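 Grown in RPMI 1640 with 10% FBS and 2 mM L-glutamine at 37 °C, 5% CO2. Seeded at densities set by doubling time, then preincubated 24 h. Continuous 48 h drug exposure at four concentrations (0.1, 1, 10, 100), triplicate wells. Fixed with cold TCA (final 10%) at 4 °C, 60 min. Stained with 0.4% SRB in 1% acetic acid, eluted with 10 mM Tris base, read at 540/690 nm. Percent growth versus control wells.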"}, "[5]": {"tested_on": "HOP-92", "test": "Anticancer activity against human HOP92 cells after 48 hrs by SRB assay", "type": "functional", "details": "HOP-92, 48 h"}, "[6]": {"tested_on": "NCI-H322M", "test": "Anticancer activity against human NCI-H322M cells after 48 hrs by SRB assay", "type": "functional"}, "[7]": {"tested_on": "COLO 205", "test": "Anticancer activity against human COLO205 cells after 48 hrs by SRB assay", "type": "functional", "details": "COLO 205, 48 h", "outline": "as §1"}, "[8]": {"tested_on": "HCT-116", "test": "Anticancer activity against human HCT116 cells after 48 hrs by SRB assay", "type": "functional", "details": "HCT-116, 48 h"}, "[9]": {"tested_on": "HCT-15", "test": "Anticancer activity against human HCT15 cells after 48 hrs by SRB assay", "type": "functional", "details": "HCT-15, 48 h"}, "[10]": {"tested_on": "HT-29", "test": "Anticancer activity against human HT-29 cells after 48 hrs by SRB assay", "type": "functional", "details": "HT-29, 48 h"}, "[11]": {"tested_on": "KM12", "test": "Anticancer activity against human KM12 cells after 48 hrs by SRB assay", "type": "functional", "details": "KM12, 48 h"}, "[12]": {"tested_on": "SW-620", "test": "Anticancer activity against human SW620 cells after 48 hrs by SRB assay", "type": "functional", "details": "SW-620, 48 h"}, "[13]": {"tested_on": "SF-539", "test": "Anticancer activity against human SF539 cells after 48 hrs by SRB assay", "type": "functional", "details": "SF-539, 48 h"}, "[14]": {"tested_on": "SNB-19", "test": "Anticancer activity against human SNB19 cells after 48 hrs by SRB assay", "type": "functional", "details": "SNB-19, 48 h"}, "[15]": {"tested_on": "SNB-75", "test": "Anticancer activity against human SNB75 cells after 48 hrs by SRB assay", "type": "functional", "details": "SNB-75, 48 h"}, "[16]": {"tested_on": "U-251", "test": "Anticancer activity against human U251 cells after 48 hrs by SRB assay", "type": "functional", "details": "U-251, 48 h"}, "[17]": {"tested_on": "LOX IMVI", "test": "Anticancer activity against human LOXIMVI cells after 48 hrs by SRB assay", "type": "functional"}, "[18]": {"tested_on": "SK-MEL-2", "test": "Anticancer activity against human SK-MEL-2 cells after 48 hrs by SRB assay", "type": "functional", "details": "SK-MEL-2, 48 h"}, "[19]": {"tested_on": "IGROV-1", "test": "Anticancer activity against human IGROV1 cells after 48 hrs by SRB assay", "type": "functional", "details": "IGROV-1, 48 h"}, "[20]": {"tested_on": "OVCAR-4", "test": "Anticancer activity against human OVCAR4 cells after 48 hrs by SRB assay", "type": "functional", "details": "OVCAR-4, 48 h"}, "[21]": {"tested_on": "OVCAR-5", "test": "Anticancer activity against human OVCAR5 cells after 48 hrs by SRB assay", "type": "functional", "details": "OVCAR-5, 48 h"}, "[22]": {"tested_on": "OVCAR-8", "test": "Anticancer activity against human OVCAR8 cells after 48 hrs by SRB assay", "type": "functional", "details": "OVCAR-8, 48 h"}, "[23]": {"tested_on": "SK-OV-3", "test": "Anticancer activity against human SKOV3 cells after 48 hrs by SRB assay", "type": "functional", "details": "SK-OV-3, 48 h"}, "[24]": {"tested_on": "RXF 393", "test": "Anticancer activity against human […] cells after 48 hrs by SRB assay", "type": "functional", "details": "RXF 393, 48 h"}, "[25]": {"tested_on": "SN12C", "test": "Anticancer activity against human SN12C cells after 48 hrs by SRB assay", "type": "functional"}, "[26]": {"tested_on": "UO-31", "test": "Anticancer activity against human UO31 cells after 48 hrs by SRB assay", "type": "functional", "details": "UO-31, 48 h"}, "[27]": {"tested_on": "MDA-MB-231", "test": "Anticancer activity against human MDA-MB-231 cells after 48 hrs by SRB assay", "type": "functional", "details": "MDA-MB-231, 48 h"}, "[28]": {"test": "Anticancer activity against human Hs 578T cells after 48 hrs by SRB assay", "type": "functional"}, "[29]": {"tested_on": "BT-549", "test": "Anticancer activity against human BT549 cells after 48 hrs by SRB assay", "type": "functional", "details": "BT-549, 48 h"}, "[30]": {"tested_on": "T47D", "test": "Anticancer activity against human T47D cells after 48 hrs by SRB assay", "type": "functional"}, "[31]": {"tested_on": "MDA-MB-468", "test": "Anticancer activity against human MDA-MB-468 cells after 48 hrs by SRB assay", "type": "functional", "details": "MDA-MB-468, 48 h"}, "[32]": {"tested_on": "PC-3", "test": "Anticancer activity against human PC3 cells after 48 hrs by SRB assay", "type": "functional", "details": "PC-3, 48 h", "outline": "as §1"}, "[33]": {"tested_on": "SK-MEL-28", "test": "Anticancer activity against human SK-MEL-28 cells after 48 hrs by SRB assay", "type": "functional", "details": "SK-MEL-28, 48 h"}, "[34]": {"tested_on": "SK-MEL-5", "test": "Anticancer activity against human SK-MEL-5 cells after 48 hrs by SRB assay", "type": "functional", "details": "SK-MEL-5, 48 h"}, "[35]": {"tested_on": "UACC-257", "test": "Anticancer activity against human UACC257 cells after 48 hrs by SRB assay", "type": "functional", "details": "UACC-257, 48 h"}, "[36]": {"tested_on": "UACC-62", "test": "Anticancer activity against human UACC62 cells after 48 hrs by SRB assay", "type": "functional", "details": "UACC-62, 48 h"}, "[37]": {"tested_on": "A-375", "test": "Cell cycle arrest in human A375 cells assessed as accumulation at G0/G1 phase at 4 uM after 24 hrs using propidium iodide staining by FACS", "type": "functional", "outline": "(§2)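 Treated A375 cells (24 h) were harvested with trypsin-EDTA and fixed in ice-cold 70% ethanol (4 °C, 30 min). After a PBS wash, they were incubated with 1 mg/mL RNase A (37 °C, 30 min) and stained with propidium iodide solution containing trisodium citrate and Triton X-100. DNA content was measured by flow cytometry on 20,000 events. Controls were DMSO-treated.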"}, "[38]": {"tested_on": "A-375", "test": "Cell cycle arrest in human A375 cells assessed as accumulation at S phase at 4 uM after 24 hrs using propidium iodide staining by FACS", "type": "functional", "outline": "as §2"}, "[39]": {"tested_on": "A-375", "test": "Cell cycle arrest in human A375 cells assessed as accumulation at G2/M phase at 4 uM after 24 hrs using propidium iodide staining by FACS", "type": "functional", "outline": "as §2"}, "[40]": {"tested_on": "A-375", "test": "Induction of apoptosis in human A375 cells assessed as increase in PPAR protein level at 4 uM after 24 hrs by Western blotting", "type": "functional, cell-based", "outline": "(§3)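 A375 cells were treated for 24 h and lysed in ice-cold RIPA buffer (1% NP-40, 0.5% deoxycholate, 0.1% SDS, protease inhibitors). Protein was quantified by Bradford assay, and 30 µg/lane was run on 12% SDS-PAGE and transferred to PVDF. Membranes were blocked 2 h at RT in TBST with 5% blocker, incubated with primary antibody overnight at 4 °C, then with HRP secondary (1:2000, 1 h, RT). Detection was by chemiluminescence, with β-actin as loading control.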"}, "[41]": {"tested_on": "A-375", "test": "Induction of apoptosis in human A375 cells assessed as reduction in CDK2 protein level at 4 uM after 24 hrs by Western blotting", "type": "functional, cell-based", "outline": "as §3"}},
  "note": "Activity calls are given as the source filed them. No cut-off for these calls is given here.",
  "data": [
    {"smiles": "COc1ccc(C2=NOC(c3cc(OC)c(OC)c(OC)c3)C2)cc1OCCCCOc1cc2c(cc1OC)C(=O)N1CCC[C@H]1C=N2", "note": "(stereo partly specified)", "values": [
      {"measurement": "GI50", "setting": "[1]", "value": 240, "unit": "nM"},
      {"measurement": "GI50", "setting": "[2]", "value": 140, "unit": "nM"},
      {"measurement": "GI50", "setting": "[3]", "value": 460, "unit": "nM"},
      {"measurement": "GI50", "setting": "[4]", "value": 270, "unit": "nM"},
      {"measurement": "GI50", "setting": "[5]", "value": 310, "unit": "nM"},
      {"measurement": "GI50", "setting": "[6]", "value": 340, "unit": "nM"},
      {"measurement": "GI50", "setting": "[7]", "value": 210, "unit": "nM"},
      {"measurement": "GI50", "setting": "[8]", "value": 180, "unit": "nM"},
      {"measurement": "GI50", "setting": "[9]", "value": 180, "unit": "nM"},
      {"measurement": "GI50", "setting": "[10]", "value": 360, "unit": "nM"},
      {"measurement": "GI50", "setting": "[11]", "value": 220, "unit": "nM"},
      {"measurement": "GI50", "setting": "[12]", "value": 230, "unit": "nM"},
      {"measurement": "GI50", "setting": "[13]", "value": 220, "unit": "nM"},
      {"measurement": "GI50", "setting": "[14]", "value": 340, "unit": "nM"},
      {"measurement": "GI50", "setting": "[15]", "value": 320, "unit": "nM"},
      {"measurement": "GI50", "setting": "[16]", "value": 300, "unit": "nM"},
      {"measurement": "GI50", "setting": "[17]", "value": 220, "unit": "nM"},
      {"measurement": "GI50", "setting": "[18]", "value": 230, "unit": "nM"},
      {"measurement": "GI50", "setting": "[19]", "value": 240, "unit": "nM"},
      {"measurement": "GI50", "setting": "[20]", "value": 400, "unit": "nM"},
      {"measurement": "GI50", "setting": "[21]", "value": 420, "unit": "nM"},
      {"measurement": "GI50", "setting": "[22]", "value": 370, "unit": "nM"},
      {"measurement": "GI50", "setting": "[23]", "value": 470, "unit": "nM"},
      {"measurement": "GI50", "setting": "[24]", "value": 210, "unit": "nM"},
      {"measurement": "GI50", "setting": "[25]", "value": 300, "unit": "nM"},
      {"measurement": "GI50", "setting": "[26]", "value": 290, "unit": "nM"},
      {"measurement": "GI50", "setting": "[27]", "value": 190, "unit": "nM"},
      {"measurement": "GI50", "setting": "[28]", "value": 160, "unit": "nM"},
      {"measurement": "GI50", "setting": "[29]", "value": 90, "unit": "nM"},
      {"measurement": "GI50", "setting": "[30]", "value": 280, "unit": "nM"},
      {"measurement": "GI50", "setting": "[31]", "value": 220, "unit": "nM"},
      {"measurement": "GI50", "setting": "[32]", "value": 2480, "unit": "nM"},
      {"measurement": "GI50", "setting": "[33]", "value": 200, "unit": "nM"},
      {"measurement": "GI50", "setting": "[34]", "value": 160, "unit": "nM"},
      {"measurement": "GI50", "setting": "[35]", "value": 270, "unit": "nM"},
      {"measurement": "GI50", "setting": "[36]", "value": 160, "unit": "nM"},
      {"measurement": "Activity", "setting": "[37]", "value": 95.2, "unit": "%"},
      {"measurement": "Activity", "setting": "[38]", "value": 3.52, "unit": "%"},
      {"measurement": "Activity", "setting": "[39]", "value": 1.23, "unit": "%"},
      {"measurement": "Activity", "setting": "[40]", "value": "Active"},
      {"measurement": "Activity", "setting": "[41]", "value": "Active"}
    ]}
  ]
}
